Laboratory results published in ChEMBL document CHEMBL1156940, “Modified cap group suberoylanilide hydroxamic acid histone deacetylase inhibitor derivatives reveal improved selective antileukemic activity” (J Med Chem, 2010).
Calls of active or inactive are those of the source. The rule behind the calls is not given here.

Assays:
SK-BR-3 = experiment: Antiproliferative activity against human SK-BR-3 cells after 48 hrs by cell titer-glo assay; assay type: functional, cell-based; details: SK-BR-3, 48 h
HT-29 = experiment: Antiproliferative activity against human HT-29 cells after 48 hrs by cell titer-glo assay; assay type: functional, cell-based; details: HT-29, 48 h
U-937 = experiment: Antiproliferative activity against human U937 cells after 48 hrs by cell titer-glo assay; assay type: functional, cell-based; details: U-937, 48 h
Outline: (§1)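 Cells kept in RPMI-1640 with 10% FBS at 37 °C, 5% CO2. 10^4 suspension cells were plated immediately before dosing. Compounds were added at 0.1–100 µM, final 1% DMSO, with DMSO vehicle control, and incubated 48 h. CellTiter-Glo luminescence was read. EC50 is the dose reducing luminescence to 50% of untreated cultures.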

Jurkat = experiment: Antiproliferative activity against human Jurkat JA16 cells after 48 hrs by cell titer-glo assay; assay type: functional, cell-based
HL-60 = experiment: Antiproliferative activity against human HL60 cells after 48 hrs by cell titer-glo assay; assay type: functional, cell-based; details: HL-60, 48 h
K562 = experiment: Antiproliferative activity against human K562 cells after 48 hrs by cell titer-glo assay; assay type: functional, cell-based; details: K562, 48 h; outline: as §1
[1] = target: Histone deacetylase 1 (Homo sapiens) (UniProt Q13547); experiment: Inhibition of recombinant FLAG-tagged HDAC1 assessed as [3H]acetic acid release preincubated for 30 mins measured after 2 hrs by scintillation counting
Sequence of Histone deacetylase 1 (Homo sapiens) (Q13547 whole entry): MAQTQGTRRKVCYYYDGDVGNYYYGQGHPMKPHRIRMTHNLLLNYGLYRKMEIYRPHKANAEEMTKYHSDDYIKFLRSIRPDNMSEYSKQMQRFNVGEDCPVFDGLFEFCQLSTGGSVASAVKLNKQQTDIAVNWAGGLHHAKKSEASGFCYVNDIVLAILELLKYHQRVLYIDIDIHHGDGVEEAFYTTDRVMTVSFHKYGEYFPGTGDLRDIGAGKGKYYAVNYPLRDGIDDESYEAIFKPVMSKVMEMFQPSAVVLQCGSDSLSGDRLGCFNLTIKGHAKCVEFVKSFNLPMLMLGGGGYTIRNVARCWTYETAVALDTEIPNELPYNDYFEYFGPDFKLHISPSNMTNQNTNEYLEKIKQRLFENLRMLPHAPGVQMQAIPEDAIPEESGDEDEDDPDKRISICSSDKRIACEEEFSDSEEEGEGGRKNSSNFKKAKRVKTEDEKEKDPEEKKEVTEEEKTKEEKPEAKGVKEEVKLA
Outline: (§2)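 FLAG-tagged HDAC1 or HDAC6 was immunopurified from stably expressing cell lines and washed in HDAC buffer (10 mM Tris-HCl pH 8.0, 10 mM NaCl, 10% glycerol). Enzyme was preincubated with inhibitor (1 µM) for 30 min at 4 °C, then given 20 000 cpm [3H]peracetylated H4 peptide for 2 h at 37 °C. The reaction was stopped with acetic acid/HCl, extracted into ethyl acetate, and released [3H]acetate counted by scintillation.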

[2] = target: T1, Protein deacetylase HDAC6 (Homo sapiens) (UniProt Q9UBN7); experiment: Inhibition of recombinant FLAG-tagged HDAC6 assessed as [3H]acetic acid release preincubated for 30 mins measured after 2 hrs by scintillation counting; outline: as §2
T1 sequence (whole entry): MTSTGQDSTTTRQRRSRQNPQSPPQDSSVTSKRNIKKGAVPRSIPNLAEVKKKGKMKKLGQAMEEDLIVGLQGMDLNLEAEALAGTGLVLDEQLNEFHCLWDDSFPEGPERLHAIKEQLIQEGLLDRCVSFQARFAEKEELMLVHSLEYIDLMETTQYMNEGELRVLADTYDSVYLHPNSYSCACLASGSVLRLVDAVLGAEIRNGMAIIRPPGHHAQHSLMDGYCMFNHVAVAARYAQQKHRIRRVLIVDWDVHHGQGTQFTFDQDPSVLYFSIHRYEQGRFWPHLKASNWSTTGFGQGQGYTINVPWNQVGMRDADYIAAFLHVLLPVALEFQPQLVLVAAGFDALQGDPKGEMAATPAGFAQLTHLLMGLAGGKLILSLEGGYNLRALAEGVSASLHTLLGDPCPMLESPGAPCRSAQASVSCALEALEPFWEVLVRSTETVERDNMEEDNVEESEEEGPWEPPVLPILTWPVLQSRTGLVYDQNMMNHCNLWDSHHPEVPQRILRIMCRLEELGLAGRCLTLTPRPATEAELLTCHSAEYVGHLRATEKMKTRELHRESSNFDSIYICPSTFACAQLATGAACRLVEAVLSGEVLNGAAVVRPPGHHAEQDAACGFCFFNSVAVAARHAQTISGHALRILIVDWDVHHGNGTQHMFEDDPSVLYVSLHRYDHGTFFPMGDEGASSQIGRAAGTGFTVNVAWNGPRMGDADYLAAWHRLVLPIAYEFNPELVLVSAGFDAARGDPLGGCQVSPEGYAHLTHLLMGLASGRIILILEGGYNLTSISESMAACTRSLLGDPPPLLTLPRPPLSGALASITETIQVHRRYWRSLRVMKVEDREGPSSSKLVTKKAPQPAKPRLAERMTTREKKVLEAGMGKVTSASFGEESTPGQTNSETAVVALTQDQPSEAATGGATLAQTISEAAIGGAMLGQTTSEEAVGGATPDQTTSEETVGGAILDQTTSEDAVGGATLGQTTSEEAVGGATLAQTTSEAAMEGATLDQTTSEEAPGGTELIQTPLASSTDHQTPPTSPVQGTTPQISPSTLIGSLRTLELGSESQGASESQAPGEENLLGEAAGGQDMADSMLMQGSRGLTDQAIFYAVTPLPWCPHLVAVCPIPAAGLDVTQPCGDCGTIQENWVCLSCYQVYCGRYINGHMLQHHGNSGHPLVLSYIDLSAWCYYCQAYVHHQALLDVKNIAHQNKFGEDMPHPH

Mus musculus [3] = experiment: Toxicity in FVB mouse assessed as mortality at 50 mg/kg, po administered 5 times per week for 2 weeks; assay type: organism-based; design: dose 50 mg/kg, route oral; details: in vivo, 336 h
Outline: (§3)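 8-week-old Fvb mice, SPF-housed in ventilated cages with acidified water, randomly assigned (n = 3 per group) to compound or solvent-only vehicle. Dosing was by oral gavage five times weekly for 2 weeks. Survival was monitored with body weight and blood counts during dosing, and deaths were also recorded during the month after treatment stopped.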

Mus musculus [4] = experiment: Toxicity in FVB mouse assessed as mortality at 50 mg/kg, po administered 5 times per week for 2 weeks measured up to 1 month; assay type: organism-based; design: dose 50 mg/kg, route oral; details: in vivo, 336 h; outline: as §3
Mus musculus [5] = experiment: Toxicity in FVB mouse assessed as effect on number of platelets at 50 mg/kg, po administered 5 times per week for 2 weeks measured during test (reference value: 454 +/- 93 10^3/mm^3); assay type: organism-based; design: dose 50 mg/kg, route oral; details: in vivo, 336 h
Outline: (§4)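 8-week-old FVB mice were housed specific-pathogen-free and randomly assigned, n = 3 per group. They received 50 mg/kg compound or vehicle alone by oral gavage, five times weekly for 2 weeks. Body weight and survival were monitored. Differential blood counts came from nonlethal retro-orbital bleeds before study (J-5), during study (J5) and at end point (J12). Values are means ± spread for n = 3.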

Mus musculus [6] = experiment: Toxicity in FVB mouse assessed as effect on number of platelets at 50 mg/kg, po administered 5 times per week for 2 weeks (reference value: 514 +/- 42.8 10^3/mm^3); assay type: organism-based; design: dose 50 mg/kg, route oral; details: in vivo, 336 h; outline: as §4
Mus musculus [7] = experiment: Toxicity in FVB mouse assessed as effect on mean platelet volume at 50 mg/kg, po administered 5 times per week for 2 weeks measured during test (reference value: 8.4 +/- 0.5 microm^3); assay type: organism-based; design: dose 50 mg/kg, route oral; details: in vivo, 336 h; outline: as §4
Mus musculus [8] = experiment: Toxicity in FVB mouse assessed as effect on mean platelet volume at 50 mg/kg, po administered 5 times per week for 2 weeks (reference value: 8.8 +/- 0.1 microm^3); assay type: organism-based; design: dose 50 mg/kg, route oral; details: in vivo, 336 h; outline: as §4
Mus musculus [9] = experiment: Toxicity in FVB mouse assessed as effect on number of RBC at 50 mg/kg, po administered 5 times per week for 2 weeks measured during test (reference value: 8.1 +/- 0.2 10^6/mm^3); assay type: organism-based; design: dose 50 mg/kg, route oral; details: in vivo, 336 h; outline: as §4
Mus musculus [10] = experiment: Toxicity in FVB mouse assessed as effect on number of RBC at 50 mg/kg, po administered 5 times per week for 2 weeks (reference value: 7.7 +/- 0.1 10^6/mm^3); assay type: organism-based; design: dose 50 mg/kg, route oral; details: in vivo, 336 h; outline: as §4
Mus musculus [11] = experiment: Toxicity in FVB mouse assessed as effect on mean cell volume of red cells at 50 mg/kg, po administered 5 times per week for 2 weeks measured during test (reference value: 43.7 +/- 0.4 microm^3); assay type: organism-based; design: dose 50 mg/kg, route oral; details: in vivo, 336 h; outline: as §4
Mus musculus [12] = experiment: Toxicity in FVB mouse assessed as effect on number of WBC at 50 mg/kg, po administered 5 times per week for 2 weeks measured during test (reference value: 9.1 +/- 0.2 10^3/mm^3); assay type: organism-based; design: dose 50 mg/kg, route oral; details: in vivo, 336 h; outline: as §4
Mus musculus [13] = experiment: Toxicity in FVB mouse assessed as effect on number of WBC at 50 mg/kg, po administered 5 times per week for 2 weeks (reference value: 9.1 +/- 0.2 10^3/mm^3); assay type: organism-based; design: dose 50 mg/kg, route oral; details: in vivo, 336 h; outline: as §4
Mus musculus [14] = experiment: Toxicity in FVB mouse assessed as effect on hematocrit at 50 mg/kg, po administered 5 times per week for 2 weeks measured during test; assay type: organism-based; design: dose 50 mg/kg, route oral; details: in vivo, 336 h; outline: as §4
Mus musculus [15] = experiment: Toxicity in FVB mouse assessed as effect on hematocrit at 50 mg/kg, po administered 5 times per week for 2 weeks; assay type: organism-based; design: dose 50 mg/kg, route oral; details: in vivo, 336 h; outline: as §4
Mus musculus [16] = experiment: Toxicity in FVB mouse assessed as effect on body weight at 50 mg/kg, po administered 5 times per week for 2 weeks measured during test; assay type: organism-based; design: dose 50 mg/kg, route oral; details: in vivo, 336 h; outline: as §4
Mus musculus [17] = experiment: Toxicity in FVB mouse assessed as effect on body weight at 50 mg/kg, po administered 5 times per week for 2 weeks; assay type: organism-based; design: dose 50 mg/kg, route oral; details: in vivo, 336 h; outline: as §4
Mus musculus [18] = experiment: Toxicity in FVB mouse assessed as effect on mean cell volume of red cells at 50 mg/kg, po administered 5 times per week for 2 weeks (reference value: 43.9 +/- 0.5 microm^3); details: in vivo, 336 h
[19] = Therapeutic ratio, EC50 for human PBMC to EC50 for human 937 cells; details: human PBMC versus human 937 cells

| SMILES | EC50 (SK-BR-3) | EC50 (HT-29) | EC50 (U-937) | EC50 (Jurkat) | EC50 (HL-60) | EC50 (K562) | Activity [1] | Activity [2] | other results |
| --- | --- | --- | --- | --- | --- | --- | --- | --- | --- |
| O=C(CCCCCCC(=O)Nc1ccc2c(c1)Cc1ccccc1-2)NO | 4 µM | 2.5 µM | 600 nM | 430 nM | 1130 nM | 3500 nM | Active | Active |  |
| O=C(O)CCCCCCC(=O)NO | > 100 µM | > 100 µM | > 100000 nM | > 100000 nM | > 100000 nM | > 100000 nM |  |  |  |
| O=C(CCCCCCC(=O)Nc1ccccc1)NO [VORINOSTAT] |  |  | 820 nM |  |  | 2200 nM |  |  | Activity (Mus musculus [3]): Non-toxic; Activity (Mus musculus [4]): Non-toxic; Activity (Mus musculus [5]): 617 10^3/mm3; Activity (Mus musculus [6]): 538 10^3/mm3; Activity (Mus musculus [7]): 7.7 um3; Activity (Mus musculus [8]): 8.4 um3; Activity (Mus musculus [9]): 8.3 10^6/mm3; Activity (Mus musculus [10]): 7.6 10^6/mm3; Activity (Mus musculus [11]): 44.1 um3; Activity (Mus musculus [12]): 5.9 10^3/mm3; Activity (Mus musculus [13]): 8.3 10^3/mm3; Activity (Mus musculus [14]): 36.5%; Activity (Mus musculus [15]): 33.7%; Activity (Mus musculus [16]): 94.9%; Activity (Mus musculus [17]): 96.2%; Activity (Mus musculus [18]): 44.5 um3 |
| O=C(CCCCCCC(=O)Nc1cccc2cccnc12)NO | > 100 µM | > 100 µM | 26000 nM |  |  |  |  |  |  |
| O=C(CCCCCCC(=O)Nc1cc2ccc3cccc4ccc(c1)c2c34)NO | 1.2 µM | 1.4 µM | 300 nM | 180 nM | 350 nM | 800 nM | Active | Active | selectivity ratio [19]: 15 |
| O=C(CCCCCCC(=O)Nc1cccc(C(F)(F)F)c1)NO | 26 µM | 6.4 µM | 1200 nM |  |  |  |  |  |  |
| CN(C)c1ccc(NC(=O)CCCCCCC(=O)NO)cc1 | 4.2 µM | 3.15 µM | 1700 nM |  |  |  | Active | Active |  |

The next lines start with results.

| EC50 (SK-BR-3) | EC50 (HT-29) | EC50 (U-937) | EC50 (Jurkat) | EC50 (HL-60) | EC50 (K562) | Activity [1] | Activity [2] | SMILES | other results |
| --- | --- | --- | --- | --- | --- | --- | --- | --- | --- |
| 2.2 µM | 1.4 µM | 450 nM | 530 nM | 1540 nM | 2100 nM | Active | Active | O=C(CCCCCCC(=O)Nc1ccc(C(F)(F)F)cc1)NO |  |
| 3 µM | 4.2 µM | 1800 nM |  |  |  | Active | Active | O=C(CCCCCCC(=O)Nc1ccc(F)cc1)NO |  |
| 40.5 µM | 63 µM | 26500 nM | 16000 nM | 18000 nM | > 100000 nM |  |  | O=C(CCCCCCC(=O)Nc1[nH]c(=O)ncc1F)NO |  |
| 2.3 µM | 2.1 µM | 550 nM | 770 nM | 1870 nM | 3300 nM | Active | Active | O=C(CCCCCCC(=O)Nc1ccc(Cl)cc1)NO |  |
